Four compounds from ChEMBL document CHEMBL1135468 (J Med Chem, 2002) can be followed below.

Structures are written as SMILES. *1 amine or outer side, *2 acyl side, *3 side chain or, on linkers, in order; H or OH if unused. Where a SMILES comes first, the peptide text is derived from it. Bridges are numbered along the chain shown (N, C = ends). [ ]: non-standard residue; d: D form. The star is where a group is joined. 6FAM = O=C1OC2(c3ccc(O)cc3Oc3cc(O)ccc32)c2cc(C(=O)*)ccc21; X1 = O=C([C@@H](O)CS[*:2])[*:1]; Orn = NCCC[C@H](N)C(=O)O; Mpa = O=C(O)CCS

The target in one experiment is T1, Oxytocin receptor (Homo sapiens, UniProt P30559).
T1 sequence (P30559 whole entry): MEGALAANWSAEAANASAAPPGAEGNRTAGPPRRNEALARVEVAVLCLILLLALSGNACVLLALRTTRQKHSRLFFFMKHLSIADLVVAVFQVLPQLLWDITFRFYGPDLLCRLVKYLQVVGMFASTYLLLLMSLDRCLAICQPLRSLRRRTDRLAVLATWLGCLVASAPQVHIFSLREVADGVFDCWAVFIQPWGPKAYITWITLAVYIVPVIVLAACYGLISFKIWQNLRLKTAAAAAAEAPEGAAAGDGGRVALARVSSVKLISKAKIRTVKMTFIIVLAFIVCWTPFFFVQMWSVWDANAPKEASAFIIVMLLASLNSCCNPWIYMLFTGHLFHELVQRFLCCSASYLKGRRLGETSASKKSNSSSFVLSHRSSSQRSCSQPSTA
Kind of experiment: Binding affinity for human oxytocin receptor.

For another experiment, the target named is Vasopressin V1a receptor (Homo sapiens, UniProt P37288). Kind of experiment: Binding affinity for human Vasopressin V1a receptor.
Sequence of Vasopressin V1a receptor (P37288 whole entry): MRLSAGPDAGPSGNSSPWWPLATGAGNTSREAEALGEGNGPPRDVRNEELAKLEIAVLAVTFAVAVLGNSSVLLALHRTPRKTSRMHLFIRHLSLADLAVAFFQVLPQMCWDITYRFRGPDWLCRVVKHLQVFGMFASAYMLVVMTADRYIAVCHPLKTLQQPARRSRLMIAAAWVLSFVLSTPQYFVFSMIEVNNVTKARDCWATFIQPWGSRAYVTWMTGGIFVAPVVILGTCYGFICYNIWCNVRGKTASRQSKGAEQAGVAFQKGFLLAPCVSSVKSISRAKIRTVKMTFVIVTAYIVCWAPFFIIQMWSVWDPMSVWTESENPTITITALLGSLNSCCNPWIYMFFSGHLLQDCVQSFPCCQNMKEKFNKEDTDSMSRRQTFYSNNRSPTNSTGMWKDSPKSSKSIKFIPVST
Another experiment has as its target T2, Vasopressin V1b receptor (Homo sapiens, UniProt P47901).
T2 sequence (P47901 whole entry): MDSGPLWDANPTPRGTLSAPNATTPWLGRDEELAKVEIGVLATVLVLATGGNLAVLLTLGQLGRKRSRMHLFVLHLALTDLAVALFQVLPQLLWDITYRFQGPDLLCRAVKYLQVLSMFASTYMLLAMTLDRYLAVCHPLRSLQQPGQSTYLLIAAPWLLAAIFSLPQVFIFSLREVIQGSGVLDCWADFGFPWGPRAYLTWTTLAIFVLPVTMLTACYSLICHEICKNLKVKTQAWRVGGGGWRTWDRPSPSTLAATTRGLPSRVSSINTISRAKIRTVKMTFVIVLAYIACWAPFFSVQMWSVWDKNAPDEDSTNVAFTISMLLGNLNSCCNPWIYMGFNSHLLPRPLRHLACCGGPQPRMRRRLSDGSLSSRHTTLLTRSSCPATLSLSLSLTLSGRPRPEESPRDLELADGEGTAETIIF
In words: Binding affinity towards human Vasopressin V1b receptor. A digest of the protocol:
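Competition binding on membranes from CHO cells stably expressing one human receptor, butyrate-treated (5 mM, overnight). Radioligands: OT, 200-250 pM [125I]OTA or 120-180 pM [125I]HO-LVA; V1a, 40-60 pM [125I]HO-LVA; V1b, 1-3 nM [3H]AVP. Competitor 1 pM-1 µM; nonspecific with 1 µM unlabeled ligand; 1 h, 30 °C. Ki by nonlinear least-squares, ≥3 experiments in triplicate.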

Another experiment has as its target Vasopressin V2 receptor (Homo sapiens, UniProt P30518). Kind of experiment: Binding affinity towards human Vasopressin V2 receptor. In outline: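 Human V2 receptor stably expressed in CHO cells, butyrate-treated (5 mM, overnight); membranes at 5-10 µg protein/assay competed against 1-3 nM [3H]AVP. Fluorescent ligand ranged 1 pM-1 µM; nonspecific binding defined with 1 µM unlabeled ligand. Incubation 1 h at 30 °C. Ki from nonlinear least-squares fit of two independent experiments, each run in triplicate.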

Sequence of Vasopressin V2 receptor (P30518 whole entry): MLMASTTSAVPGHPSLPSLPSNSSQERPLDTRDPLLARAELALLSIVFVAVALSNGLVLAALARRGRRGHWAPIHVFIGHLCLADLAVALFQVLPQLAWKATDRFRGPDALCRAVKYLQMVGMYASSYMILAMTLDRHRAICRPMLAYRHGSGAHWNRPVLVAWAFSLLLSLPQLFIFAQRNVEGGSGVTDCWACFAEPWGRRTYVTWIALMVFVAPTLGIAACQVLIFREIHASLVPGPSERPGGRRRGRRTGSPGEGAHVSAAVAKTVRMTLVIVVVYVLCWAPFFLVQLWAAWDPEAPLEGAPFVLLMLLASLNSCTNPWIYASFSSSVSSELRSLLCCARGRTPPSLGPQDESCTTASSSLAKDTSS

With `CC[C@H](C)[C@@H]1NC(=O)[C@H](Cc2ccc(O)cc2)NC(=O)[C@@H](O)CSSC[C@@H](C(=O)N2CCC[C@H]2C(=O)N[C@@H](CCCNC(=O)c2ccc3c(c2)C2(OC3=O)c3ccc(O)cc3Oc3cc(O)ccc32)C(=O)NCC(N)=O)NC(=O)[C@H](CC(N)=O)NC(=O)[C@H]([C@@H](C)O)NC1=O` (YITNCP[Orn](6FAM)G-NH2; linker N-5 via X1), the Ki is 0.17 nM at Oxytocin receptor, 11.8 nM on Vasopressin V1a receptor, 87 nM at Vasopressin V1b receptor and above 1000 nM on Vasopressin V2 receptor.
The like results for `CC[C@H](C)[C@@H]1NC(=O)[C@H](Cc2ccc(O)cc2)NC(=O)CCSSC[C@@H](C(=O)N2CCC[C@H]2C(=O)N[C@@H](CCCNC(=O)c2ccc3c(c2)C2(OC3=O)c3ccc(O)cc3Oc3cc(O)ccc32)C(=O)NCC(N)=O)NC(=O)[C@H](CC(N)=O)NC(=O)[C@H]([C@@H](C)O)NC1=O` ([Mpa]YITNCP[Orn](6FAM)G-NH2; disulfide 1-6) were, in that order, 0.4 nM, 30 nM, 282 nM and above 10000 nM.
The like results for `CC[C@H](C)[C@@H]1NC(=O)[C@H](Cc2ccc(O)cc2)NC(=O)CCSSC[C@@H](C(=O)N2CCC[C@H]2C(=O)N[C@@H](CCCCNC(=O)c2ccc3c(c2)C2(OC3=O)c3ccc(O)cc3Oc3cc(O)ccc32)C(=O)NCC(N)=O)NC(=O)[C@H](CC(N)=O)NC(=O)[C@H]([C@@H](C)O)NC1=O` ([Mpa]YITNCPK(6FAM)G-NH2; disulfide 1-6) were, in that order, 1.8 nM, 25.5 nM, 150 nM and above 10000 nM.
Regarding `CC[C@H](C)[C@@H]1NC(=O)[C@H](Cc2ccc(O)cc2)NC(=O)[C@@H](O)CSSC[C@@H](C(=O)N2CCC[C@H]2C(=O)N[C@@H](CCCCNC(=O)c2ccc3c(c2)C2(OC3=O)c3ccc(O)cc3Oc3cc(O)ccc32)C(=O)NCC(N)=O)NC(=O)[C@H](CC(N)=O)NC(=O)[C@H]([C@@H](C)O)NC1=O` (YITNCPK(6FAM)G-NH2; linker N-5 via X1), the Ki on Oxytocin receptor is 0.32 nM; on Vasopressin V1a receptor it was 17.3 nM; at Vasopressin V1b receptor it was 53 nM; at Vasopressin V2 receptor, above 10000 nM.
